Laboratory results: ChEMBL document CHEMBL4052588, “Design of a Biased Potent Small Molecule Inhibitor of the Bromodomain and PHD Finger-Containing (BRPF) Proteins Suitable for Cellular and in Vivo Studies” (J Med Chem, 2017)

Experiments:
[1] = molecular target: T1, Bromodomain-containing protein 1 (Homo sapiens) (UniProt O95696)
T1 sequence (whole entry): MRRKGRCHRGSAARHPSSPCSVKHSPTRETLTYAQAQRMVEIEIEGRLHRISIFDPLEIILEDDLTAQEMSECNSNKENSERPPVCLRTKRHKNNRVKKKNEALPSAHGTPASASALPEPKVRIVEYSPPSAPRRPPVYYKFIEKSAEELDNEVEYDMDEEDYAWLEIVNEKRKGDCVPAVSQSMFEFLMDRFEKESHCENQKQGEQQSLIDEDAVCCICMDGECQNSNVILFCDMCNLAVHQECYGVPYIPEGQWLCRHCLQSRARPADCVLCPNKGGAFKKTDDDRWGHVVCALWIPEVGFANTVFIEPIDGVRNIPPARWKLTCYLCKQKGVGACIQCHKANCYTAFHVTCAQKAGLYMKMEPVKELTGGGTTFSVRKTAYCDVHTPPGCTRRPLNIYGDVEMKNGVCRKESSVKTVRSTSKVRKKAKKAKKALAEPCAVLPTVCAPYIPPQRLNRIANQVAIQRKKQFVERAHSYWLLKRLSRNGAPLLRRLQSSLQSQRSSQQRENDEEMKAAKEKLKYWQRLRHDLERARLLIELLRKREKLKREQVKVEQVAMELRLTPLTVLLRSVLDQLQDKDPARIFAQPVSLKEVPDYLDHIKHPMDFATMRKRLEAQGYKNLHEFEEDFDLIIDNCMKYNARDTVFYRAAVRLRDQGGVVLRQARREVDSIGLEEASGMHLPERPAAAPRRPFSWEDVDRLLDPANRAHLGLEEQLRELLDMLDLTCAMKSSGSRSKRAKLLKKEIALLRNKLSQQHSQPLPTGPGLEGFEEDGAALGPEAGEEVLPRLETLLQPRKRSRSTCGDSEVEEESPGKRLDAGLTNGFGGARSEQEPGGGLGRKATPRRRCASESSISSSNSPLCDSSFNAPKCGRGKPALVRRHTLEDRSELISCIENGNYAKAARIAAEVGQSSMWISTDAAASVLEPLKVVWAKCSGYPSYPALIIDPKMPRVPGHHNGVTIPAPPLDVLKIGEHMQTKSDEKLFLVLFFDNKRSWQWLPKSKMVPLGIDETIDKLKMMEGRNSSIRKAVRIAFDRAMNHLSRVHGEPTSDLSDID

[2] = molecular target: T2, Bromodomain-containing protein 9 (Homo sapiens) (UniProt Q9H8M2)
T2 sequence (whole entry): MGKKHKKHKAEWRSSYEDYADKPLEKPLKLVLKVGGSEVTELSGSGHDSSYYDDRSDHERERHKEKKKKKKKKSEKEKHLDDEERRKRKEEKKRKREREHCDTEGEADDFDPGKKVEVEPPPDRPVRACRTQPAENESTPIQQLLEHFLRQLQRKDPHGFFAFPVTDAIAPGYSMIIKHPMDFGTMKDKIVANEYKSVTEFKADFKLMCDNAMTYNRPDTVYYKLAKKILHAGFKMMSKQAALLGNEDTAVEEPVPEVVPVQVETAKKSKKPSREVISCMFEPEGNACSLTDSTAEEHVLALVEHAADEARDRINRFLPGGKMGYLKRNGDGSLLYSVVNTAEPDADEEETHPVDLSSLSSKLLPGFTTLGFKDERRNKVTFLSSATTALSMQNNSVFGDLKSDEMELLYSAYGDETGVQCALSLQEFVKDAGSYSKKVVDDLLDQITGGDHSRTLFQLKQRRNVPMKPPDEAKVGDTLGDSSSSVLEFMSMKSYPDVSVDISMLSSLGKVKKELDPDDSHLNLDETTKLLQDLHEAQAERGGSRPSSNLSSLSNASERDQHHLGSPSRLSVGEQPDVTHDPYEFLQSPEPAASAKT

[3] = molecular target: T3, Peregrin (Homo sapiens, UniProt P55201); test: Inhibition of human BRPF1 expressed in Escherichia coli BL21 after 1 hr by BROMOscan assay
T3 sequence (P55201 whole entry): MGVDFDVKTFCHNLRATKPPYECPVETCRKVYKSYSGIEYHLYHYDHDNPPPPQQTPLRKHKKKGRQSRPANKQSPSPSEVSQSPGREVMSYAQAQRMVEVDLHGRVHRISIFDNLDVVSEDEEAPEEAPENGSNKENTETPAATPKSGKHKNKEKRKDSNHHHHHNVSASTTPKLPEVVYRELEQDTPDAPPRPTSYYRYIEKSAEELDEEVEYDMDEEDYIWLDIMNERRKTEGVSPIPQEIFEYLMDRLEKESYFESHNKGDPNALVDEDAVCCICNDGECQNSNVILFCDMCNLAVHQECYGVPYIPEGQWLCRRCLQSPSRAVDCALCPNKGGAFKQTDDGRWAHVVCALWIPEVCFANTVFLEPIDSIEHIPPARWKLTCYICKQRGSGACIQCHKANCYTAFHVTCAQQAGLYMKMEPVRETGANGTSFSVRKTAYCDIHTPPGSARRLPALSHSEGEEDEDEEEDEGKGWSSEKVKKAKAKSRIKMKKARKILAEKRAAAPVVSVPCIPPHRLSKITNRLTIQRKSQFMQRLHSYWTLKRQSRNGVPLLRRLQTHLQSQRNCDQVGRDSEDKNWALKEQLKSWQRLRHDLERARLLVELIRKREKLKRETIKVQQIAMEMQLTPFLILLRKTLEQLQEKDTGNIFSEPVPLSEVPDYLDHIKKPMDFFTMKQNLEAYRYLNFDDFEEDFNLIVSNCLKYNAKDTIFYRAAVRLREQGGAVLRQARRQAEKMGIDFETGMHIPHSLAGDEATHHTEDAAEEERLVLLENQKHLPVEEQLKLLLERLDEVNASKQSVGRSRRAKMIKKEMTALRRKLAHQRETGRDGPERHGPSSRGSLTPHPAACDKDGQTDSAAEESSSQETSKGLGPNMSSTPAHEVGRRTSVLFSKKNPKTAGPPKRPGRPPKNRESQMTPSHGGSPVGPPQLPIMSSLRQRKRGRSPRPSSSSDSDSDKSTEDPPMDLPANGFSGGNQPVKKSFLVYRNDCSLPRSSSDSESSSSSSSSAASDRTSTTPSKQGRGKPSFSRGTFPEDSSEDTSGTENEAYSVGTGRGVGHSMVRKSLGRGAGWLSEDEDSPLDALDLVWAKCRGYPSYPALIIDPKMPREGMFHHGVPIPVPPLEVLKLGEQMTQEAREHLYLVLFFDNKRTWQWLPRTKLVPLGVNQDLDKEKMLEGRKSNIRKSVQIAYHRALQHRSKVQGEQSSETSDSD

[4] = molecular target: T3, Peregrin; test: Inhibition of human His tagged BRPF1 incubated for 30 mins followed by addition of biotinylated peptide and further incubation for 30 mins measured by AlphaScreen assay
Outline: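 Independent AlphaScreen biochemical confirmation of BRPF bromodomain inhibition, with BRD9 and BRD4(BD1) as counter-screens. Test compound was serially diluted from a 100 mM DMSO stock.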

[5] = molecular target: Bromodomain-containing protein 4 (Homo sapiens, UniProt O60885); test: Inhibition of human His tagged BRD4-BD1 incubated for 30 mins followed by addition of biotinylated peptide and further incubation for 30 mins measured by AlphaScreen assay

SMILES	ΔTm [1] [°C]	ΔTm [2] [°C]	IC50 [3] [nM]	IC50 [4] [nM]	IC50 [5] [nM]
Cc1cc(C#N)ccc1S(=O)(=O)Nc1ccc2c(ccc(=O)n2C)c1	3.4	2.2	–	–	–
Cn1c(=O)ccc2cc(NS(=O)(=O)c3ccc(C#N)c(Cl)c3)ccc21	–	–	62	–	–
Cc1cc2cc(NS(=O)(=O)c3ccc(C#N)cc3)ccc2n(C)c1=O	5.1	3.5	7.9	140	> 20000
CCc1cc2cc(NS(=O)(=O)c3ccc(C#N)cc3)ccc2n(CC)c1=O	–	–	> 100000	> 20000	> 20000
COc1ccccc1C(=O)Nc1cc2cc(C)c(=O)n(C)c2cc1N1CCCC1	–	–	220	–	–
COc1cc2c(cc1NS(=O)(=O)c1ccc(C#N)cc1)c(C)cc(=O)n2C	–	–	60	–	–
